# Laboratory results as given in ChEMBL document CHEMBL1140929, “Synthesis and evaluation of 18F-labeled 2-phenylbenzothiazoles as positron emission tomography imaging agents for amyloid plaques in Alzheimer's disease” (J Med Chem, 2009).
# Assays:
# [1] = Biodistribution in NMRI mouse urine at 3.7 MBq/mL, iv after 2 mins by gamma counting; format: ADME, organism-based; conditions: in vivo
# Method in brief: (§1)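 Male NMRI mice (30-40 g) anaesthetised with 0.1 mL ip Hypnorm (fentanyl citrate 63 µg/mL, fluanisone 2 mg/mL). Each received 0.1 mL of HPLC-purified 18F tracer, diluted in 0.9% NaCl to 3.7 MBq/mL (ethanol ≤10%, THF ≤0.02%), via tail vein. Killed by decapitation at 2 or 60 min; blood and organs weighed and γ-counted. Background-corrected, expressed as %ID or %ID/g.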
# [2] = Biodistribution in NMRI mouse urine at 3.7 MBq/mL, iv after 60 mins by gamma counting; format: ADME, organism-based; conditions: in vivo, 1 h; method in brief: as §1
# Kidney [3] = experiment: Biodistribution in NMRI mouse kidney at 3.7 MBq/mL, iv after 2 mins by gamma counting; format: ADME, organism-based; conditions: in vivo; method in brief: as §1
# Kidney [4] = experiment: Biodistribution in NMRI mouse kidney at 3.7 MBq/mL, iv after 60 mins by gamma counting; format: ADME, organism-based; conditions: in vivo, 1 h; method in brief: as §1
# Kidney [5] = experiment: Biodistribution in NMRI mouse kidney assessed per gram of tissue at 3.7 MBq/mL, iv after 2 mins by gamma counting; format: ADME, organism-based; conditions: in vivo; method in brief: as §1
# Kidney [6] = experiment: Biodistribution in NMRI mouse kidney assessed per gram of tissue at 3.7 MBq/mL, iv after 60 mins by gamma counting; format: ADME, organism-based; conditions: in vivo, 1 h; method in brief: as §1
# Liver [7] = experiment: Biodistribution in NMRI mouse liver at 3.7 MBq/mL, iv after 2 mins by gamma counting; format: ADME, organism-based; conditions: in vivo; method in brief: as §1
# Liver [8] = experiment: Biodistribution in NMRI mouse liver at 3.7 MBq/mL, iv after 60 mins by gamma counting; format: ADME, organism-based; conditions: in vivo, 1 h; method in brief: as §1
# Liver [9] = experiment: Biodistribution in NMRI mouse liver assessed per gram of tissue at 3.7 MBq/mL, iv after 2 mins by gamma counting; format: ADME, organism-based; conditions: in vivo; method in brief: as §1
# Liver [10] = experiment: Biodistribution in NMRI mouse liver assessed per gram of tissue at 3.7 MBq/mL, iv after 60 mins by gamma counting; format: ADME, organism-based; conditions: in vivo, 1 h; method in brief: as §1
# [11] = Biodistribution in NMRI mouse spleen/pancreas at 3.7 MBq/mL, iv after 2 mins by gamma counting; format: ADME, organism-based; conditions: in vivo; method in brief: as §1
# [12] = Biodistribution in NMRI mouse spleen/pancreas at 3.7 MBq/mL, iv after 60 mins by gamma counting; format: ADME, organism-based; conditions: in vivo, 1 h; method in brief: as §1
# [13] = Biodistribution in NMRI mouse spleen/pancreas assessed per gram of tissue at 3.7 MBq/mL, iv after 2 mins by gamma counting; format: ADME, organism-based; conditions: in vivo; method in brief: as §1
# [14] = Biodistribution in NMRI mouse spleen/pancreas assessed per gram of tissue at 3.7 MBq/mL, iv after 60 mins by gamma counting; format: ADME, organism-based; conditions: in vivo, 1 h; method in brief: as §1
# Lung [15] = experiment: Biodistribution in NMRI mouse lung at 3.7 MBq/mL, iv after 2 mins by gamma counting; format: ADME, organism-based; conditions: in vivo
# Lung [16] = experiment: Biodistribution in NMRI mouse lung at 3.7 MBq/mL, iv after 60 mins by gamma counting; format: ADME, organism-based; conditions: in vivo, 1 h; method in brief: as §1
# Lung [17] = experiment: Biodistribution in NMRI mouse lung assessed per gram of tissue at 3.7 MBq/mL, iv after 2 mins by gamma counting; format: ADME, organism-based; conditions: in vivo; method in brief: as §1
# Lung [18] = experiment: Biodistribution in NMRI mouse lung assessed per gram of tissue at 3.7 MBq/mL, iv after 60 mins by gamma counting; format: ADME, organism-based; conditions: in vivo, 1 h; method in brief: as §1
# Heart [19] = experiment: Biodistribution in NMRI mouse heart at 3.7 MBq/mL, iv after 2 mins by gamma counting; format: ADME, organism-based; conditions: in vivo; method in brief: as §1
# Heart [20] = experiment: Biodistribution in NMRI mouse heart at 3.7 MBq/mL, iv after 60 mins by gamma counting; format: ADME, organism-based; conditions: in vivo, 1 h; method in brief: as §1
# Heart [21] = experiment: Biodistribution in NMRI mouse heart assessed per gram of tissue at 3.7 MBq/mL, iv after 2 mins by gamma counting; format: ADME, organism-based; conditions: in vivo; method in brief: as §1
# Heart [22] = experiment: Biodistribution in NMRI mouse heart assessed per gram of tissue at 3.7 MBq/mL, iv after 60 mins by gamma counting; format: ADME, organism-based; conditions: in vivo, 1 h; method in brief: as §1
# Intestine [23] = experiment: Biodistribution in NMRI mouse intestine at 3.7 MBq/mL, iv after 2 mins by gamma counting; format: ADME, organism-based; conditions: in vivo; method in brief: as §1
# Intestine [24] = experiment: Biodistribution in NMRI mouse intestine at 3.7 MBq/mL, iv after 60 mins by gamma counting; format: ADME, organism-based; conditions: in vivo, 1 h; method in brief: as §1
# Stomach [25] = experiment: Biodistribution in NMRI mouse stomach at 3.7 MBq/mL, iv after 2 mins by gamma counting; format: ADME, organism-based; conditions: in vivo; method in brief: as §1
# Stomach [26] = experiment: Biodistribution in NMRI mouse stomach at 3.7 MBq/mL, iv after 60 mins by gamma counting; format: ADME, organism-based; conditions: in vivo, 1 h; method in brief: as §1
# [27] = Biodistribution in NMRI mouse cerebrum at 3.7 MBq/mL, iv after 2 mins by gamma counting; format: ADME, organism-based; conditions: in vivo; method in brief: as §1
# [28] = Biodistribution in NMRI mouse cerebrum at 3.7 MBq/mL, iv after 60 mins by gamma counting; format: ADME, organism-based; conditions: in vivo, 1 h; method in brief: as §1
# [29] = Biodistribution in NMRI mouse cerebrum assessed per gram of tissue at 3.7 MBq/mL, iv after 2 mins by gamma counting; format: ADME, organism-based; conditions: in vivo; method in brief: as §1
# [30] = Biodistribution in NMRI mouse cerebrum assessed per gram of tissue at 3.7 MBq/mL, iv after 60 mins by gamma counting; format: ADME, organism-based; conditions: in vivo, 1 h; method in brief: as §1
# Cerebellum [31] = experiment: Biodistribution in NMRI mouse cerebellum at 3.7 MBq/mL, iv after 2 mins by gamma counting; format: ADME, organism-based; conditions: in vivo; method in brief: as §1
# Cerebellum [32] = experiment: Biodistribution in NMRI mouse cerebellum at 3.7 MBq/mL, iv after 60 mins by gamma counting; format: ADME, organism-based; conditions: in vivo, 1 h; method in brief: as §1
# Cerebellum [33] = experiment: Biodistribution in NMRI mouse cerebellum assessed per gram of tissue at 3.7 MBq/mL, iv after 2 mins by gamma counting; format: ADME, organism-based; conditions: in vivo; method in brief: as §1
# Cerebellum [34] = experiment: Biodistribution in NMRI mouse cerebellum assessed per gram of tissue at 3.7 MBq/mL, iv after 60 mins by gamma counting; format: ADME, organism-based; conditions: in vivo, 1 h; method in brief: as §1
# Blood [35] = experiment: Biodistribution in NMRI mouse blood at 3.7 MBq/mL, iv after 2 mins by gamma counting; format: ADME, organism-based; conditions: in vivo; method in brief: as §1
# Blood [36] = experiment: Biodistribution in NMRI mouse blood at 3.7 MBq/mL, iv after 60 mins by gamma counting; format: ADME, organism-based; conditions: in vivo, 1 h; method in brief: as §1
# Blood [37] = experiment: Biodistribution in NMRI mouse blood assessed per gram of tissue at 3.7 MBq/mL, iv after 2 mins by gamma counting; format: ADME, organism-based; conditions: in vivo; method in brief: as §1
# Blood [38] = experiment: Biodistribution in NMRI mouse blood assessed per gram of tissue at 3.7 MBq/mL, iv after 60 mins by gamma counting; format: ADME, organism-based; conditions: in vivo, 1 h; method in brief: as §1
# [39] = target: Amyloid-beta precursor protein (Homo sapiens, UniProt P05067); experiment: Displacement of [125I]IMPY from beta-amyloid plaques in Alzheimer's disease patient brain homogenate; format: tissue-based
# Chain of Amyloid-beta precursor protein (P05067 whole entry): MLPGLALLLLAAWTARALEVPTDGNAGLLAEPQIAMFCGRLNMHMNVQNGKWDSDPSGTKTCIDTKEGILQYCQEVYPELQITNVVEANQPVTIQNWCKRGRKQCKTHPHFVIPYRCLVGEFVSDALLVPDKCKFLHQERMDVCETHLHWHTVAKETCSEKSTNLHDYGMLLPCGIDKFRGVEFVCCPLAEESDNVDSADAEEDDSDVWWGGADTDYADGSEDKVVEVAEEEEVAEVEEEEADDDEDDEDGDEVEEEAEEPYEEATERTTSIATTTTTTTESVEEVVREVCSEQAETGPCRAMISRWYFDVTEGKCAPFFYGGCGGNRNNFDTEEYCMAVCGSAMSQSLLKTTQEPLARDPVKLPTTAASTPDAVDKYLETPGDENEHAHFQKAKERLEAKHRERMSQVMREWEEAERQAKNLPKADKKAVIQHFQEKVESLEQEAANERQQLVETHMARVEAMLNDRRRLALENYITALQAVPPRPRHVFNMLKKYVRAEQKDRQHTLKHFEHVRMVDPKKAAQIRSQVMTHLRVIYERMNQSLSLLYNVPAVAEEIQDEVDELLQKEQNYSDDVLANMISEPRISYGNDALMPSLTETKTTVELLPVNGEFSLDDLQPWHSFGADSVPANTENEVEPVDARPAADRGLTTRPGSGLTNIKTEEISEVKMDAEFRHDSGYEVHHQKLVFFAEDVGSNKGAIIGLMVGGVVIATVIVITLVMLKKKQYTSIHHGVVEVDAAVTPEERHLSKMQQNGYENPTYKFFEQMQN
Structure (SMILES),Drug uptake [1] [%ID],Drug uptake [2] [%ID],Drug uptake (Kidney [3]) [%ID],Drug uptake (Kidney [4]) [%ID],Drug uptake (Kidney [5]) [% ID/g],Drug uptake (Kidney [6]) [% ID/g],Drug uptake (Liver [7]) [%ID],Drug uptake (Liver [8]) [%ID],Drug uptake (Liver [9]) [% ID/g],Drug uptake (Liver [10]) [% ID/g],Drug uptake [11] [%ID],Drug uptake [12] [%ID],Drug uptake [13] [% ID/g],Drug uptake [14] [% ID/g],Drug uptake (Lung [16]) [%ID],Drug uptake (Lung [17]) [% ID/g],Drug uptake (Lung [18]) [% ID/g],Drug uptake (Heart [19]) [%ID],Drug uptake (Heart [20]) [%ID],Drug uptake (Heart [21]) [% ID/g],other results
Oc1ccc2nc(-c3ccc([18F])cc3)sc2c1,0.1,11.3,7,5.9,12.6,11.8,28.1,24.6,13.3,11.9,1.2,0.5,4,1.8,1.5,28.1,5.5,0.9,0.1,5.8,Drug uptake (Lung [15]): 7.6 %ID; Drug uptake (Heart [22]): 1.3 % ID/g; Drug uptake (Intestine [23]): 7.1 %ID; Drug uptake (Intestine [24]): 36.7 %ID; Drug uptake (Stomach [25]): 1.1 %ID; Drug uptake (Stomach [26]): 0.5 %ID; Drug uptake [27]: 1.35 %ID; Drug uptake [28]: 0.16 %ID; Drug uptake [29]: 4.7 % ID/g; Drug uptake [30]: 0.57 % ID/g; Drug uptake (Cerebellum [31]): 0.55 %ID; Drug uptake (Cerebellum [32]): 0.08 %ID; Drug uptake (Cerebellum [33]): 5.13 % ID/g; Drug uptake (Cerebellum [34]): 0.76 % ID/g; Drug uptake (Blood [35]): 10 %ID; Drug uptake (Blood [36]): 3.3 %ID; Drug uptake (Blood [37]): 4 % ID/g; Drug uptake (Blood [38]): 1.3 % ID/g
O=C(O)c1ccc2nc(-c3ccc(F)cc3)sc2c1,,,,,,,,,,,,,,,,,,,,,Ki [39]: > 4000 nM
Cc1ccc2nc(-c3ccc(F)cc3)sc2c1,,,,,,,,,,,,,,,,,,,,,Ki [39]: 5.7 nM
COc1ccc2nc(-c3ccc([18F])cc3)sc2c1,0.2,16.9,8.6,9.4,13.9,14.2,19.9,13.6,9.9,6.7,1.3,0.2,4.1,0.4,0.6,9.9,2.1,0.8,0.1,3.9,Drug uptake (Heart [22]): 0.6 % ID/g; Drug uptake (Intestine [23]): 8.4 %ID; Drug uptake (Intestine [24]): 34.3 %ID; Drug uptake (Stomach [25]): 1.1 %ID; Drug uptake (Stomach [26]): 1.2 %ID; Drug uptake [27]: 1.57 %ID; Drug uptake [28]: 0.13 %ID; Drug uptake [29]: 5.1 % ID/g; Drug uptake [30]: 0.43 % ID/g; Drug uptake (Cerebellum [31]): 0.56 %ID; Drug uptake (Cerebellum [32]): 0.07 %ID; Drug uptake (Cerebellum [33]): 5.12 % ID/g; Drug uptake (Cerebellum [34]): 0.68 % ID/g; Drug uptake (Blood [35]): 4.9 %ID; Drug uptake (Blood [36]): 4.4 %ID; Drug uptake (Blood [37]): 2 % ID/g; Drug uptake (Blood [38]): 1.7 % ID/g
[11CH3]Nc1ccc(-c2nc3ccc(O)cc3s2)cc1 [PITTSBURGH COMPOUND B],0.2,24.4,10.3,4.8,19.9,9.1,15.6,9.8,7.9,5,0.6,0.1,4.7,0.7,0.3,3.6,1.3,0.6,0.3,4.2,Drug uptake (Lung [15]): 0.9 %ID; Drug uptake (Heart [22]): 2.1 % ID/g; Drug uptake (Intestine [23]): 12 %ID; Drug uptake (Intestine [24]): 42.5 %ID; Drug uptake (Stomach [25]): 1.1 %ID; Drug uptake (Stomach [26]): 0.3 %ID; Drug uptake [27]: 1.08 %ID; Drug uptake [28]: 0.18 %ID; Drug uptake [29]: 3.6 % ID/g; Drug uptake [30]: 0.6 % ID/g; Drug uptake (Cerebellum [31]): 0.17 %ID; Drug uptake (Cerebellum [32]): 0.03 %ID; Drug uptake (Cerebellum [33]): 1.6 % ID/g; Drug uptake (Cerebellum [34]): 0.31 % ID/g; Drug uptake (Blood [35]): 7.9 %ID; Drug uptake (Blood [36]): 2.7 %ID; Drug uptake (Blood [37]): 3.1 % ID/g; Drug uptake (Blood [38]): 1.1 % ID/g
